Assays:
[1] = folding enthalpy; higher = less favourable; fluorescence melt of hairpins on a sequencing array, two-state fit; conditions: sodium 0.088 M
Method in brief: (§1)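 Bootstrapped two-state fits yielded melting temperature and folding enthalpy for library hairpins. Cy3 fluorescence, with annealed Cy3 and quencher oligos, was imaged on a sequenced MiSeq flow cell in 50 mM Na-HEPES pH 8.0, 25 mM NaCl in 2.5 °C steps up to 60 °C, and normalised to pre-quench Cy3 and to control constructs. Four replicates were combined by inverse variance, and fitted temperatures were raised by 9.35 °C to match UV melts.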

[2] = melting temperature; fluorescence melt of hairpins on a sequencing array, two-state fit, raised by 9.35 °C to match UV melts; conditions: sodium 0.088 M
Method in brief: as §1

| Sequence | folding enthalpy [1] | Tm [2] |
| --- | --- | --- |
| GCTACGCCGAAAGGCAGC (((..(((....)))))) | -11.9 kcal/mol | 42.3 °C |
| GCTAGCCCGAAAGGGAGC (((..(((....)))))) | -14.3 kcal/mol | 37.8 °C |
| GCGGGCGAAAGCCATCGC ((((((....)))..))) | -21.1 kcal/mol | 52.8 °C |
| GATCATCCACATGATC ((((((....)))))) | -34.7 kcal/mol | 46.4 °C |
| GCAGGGCGAAAGCCTGGC ((..(((....)))..)) | -20.2 kcal/mol | 59.8 °C |
| GCGCACGAAAGTGCCCGC ((((((....)))..))) | -12 kcal/mol | 47 °C |
| GCTTAGCGAAAGCTGGGC ((..(((....)))..)) | -20.1 kcal/mol | 51.8 °C |
| GGTGCAGGAAACTGCGCC ((.((((....)))).)) | -34.3 kcal/mol | 65.3 °C |
| GATCAAAGTCTTGATC ((((((....)))))) | -31.1 kcal/mol | 41.7 °C |
| GATAGCCGAAAGGCCATC (((.(((....))).))) | -13.8 kcal/mol | 39.6 °C |
| GCCGTGCGAAAGCAACGC ((..(((....)))..)) | -10.9 kcal/mol | 54.1 °C |
| GATCAGCTCCCTGATC ((((((....)))))) | -32.3 kcal/mol | 49.1 °C |
| GTTCTCGAAAGAGAAC ((((((....)))))) | -35.2 kcal/mol | 61 °C |
| GCCAAGCGAAAGCACGGC (((..((....))..))) | -30.4 kcal/mol | 57.4 °C |
| GCTGGGCGAAAGCCGCGC ((..(((....)))..)) | -15.3 kcal/mol | 61.4 °C |
| GTTCACGGAAACGTAAAC (((.(((....))).))) | -11.4 kcal/mol | 34.9 °C |
| GTAGACGAAAGTCTCTAC ((((((....)))..))) | -11.6 kcal/mol | 34.9 °C |
| GACTACGAAAGTACGTC ((((((....))).))) | -25.7 kcal/mol | 43.3 °C |
| GTCCGAGGAAACTCGAAC ((.((((....)))).)) | -21.3 kcal/mol | 41.3 °C |
| GATGGCGGAAACGCCACC (.(((((....))))).) | -9.71 kcal/mol | 43.6 °C |
| GGCGATCGAAAGATAGCC (((.(((....))).))) | -47 kcal/mol | 58 °C |
| GCGTCCAACGC ((((...)))) | -19.9 kcal/mol | 53.6 °C |
| GGGCTTGGAAACAGGCCC ((((.((....)).)))) | -43.9 kcal/mol | 59.1 °C |

| Sequence | folding enthalpy [1] | Tm [2] |
| --- | --- | --- |
| GATCAAGTATTGATC ((((((...)))))) | -43.4 kcal/mol | 51.8 °C |
| GTAGTCGCGAAAGCGTAC (((..(((....)))))) | -8.28 kcal/mol | 32.9 °C |
| GCGTAGCGAAAGCTCTGC ((..(((....)))..)) | -7.19 kcal/mol | 43.8 °C |
| GTGCACGAAAGTGGCAC ((((((....))).))) | -25.1 kcal/mol | 59.4 °C |
| GCGTTTACGAAAGTACGC (((..(((....)))))) | -24.4 kcal/mol | 47.9 °C |
| GGTCGCGAAAGCGGACC ((((((....))).))) | -22.9 kcal/mol | 67.1 °C |
| GACTGTGCGAAAGCAGTC (((..(((....)))))) | -18 kcal/mol | 45.1 °C |
| GAGGGCGAAAGCCGTCTC ((((((....)))..))) | -20.4 kcal/mol | 59 °C |
| GCGTCGCGAAAGCCTCGC (((..((....))..))) | -21.7 kcal/mol | 50.8 °C |
| GAGTGTGGAAACACGCTC (((.(((....))).))) | -26.9 kcal/mol | 54.5 °C |
| GCAAGCGGAAACGTTTGC ((((.((....)).)))) | -38.5 kcal/mol | 53.5 °C |
| GGCCGCGAAAGCGCAGCC ((((((....)))..))) | -20.7 kcal/mol | 58.4 °C |
| GCCATGCGAAAGCAAAGC ((..(((....)))..)) | -11.5 kcal/mol | 32.2 °C |
| GTCCAGGGAAACCTGGAC (((((((....))))))) | -33.6 kcal/mol | 68.6 °C |
| GGCAGGGGAAACTCTGCC (((((.(....).))))) | -48.5 kcal/mol | 57 °C |
| GCCATTGCGAAAGCAGGC (((..(((....)))))) | -19.1 kcal/mol | 51.4 °C |
| GACGGCGAAAGCCCGTC ((((((....))).))) | -24.7 kcal/mol | 65.4 °C |
| GCGAGCGAAAGCTACGC ((((((....))).))) | -18 kcal/mol | 62.6 °C |
| GCATGGGGAAACCCATAC (.(((((....))))).) | -15.6 kcal/mol | 36.5 °C |
| GGGCCTGGAAACAGACCC (((.(((....))).))) | -38.6 kcal/mol | 50.9 °C |
| GTACGTGGAAACATGTGC (.((.((....)).)).) | -24.4 kcal/mol | 36.5 °C |
| GTCTCAGGAAACTGAGGC (.(((((....))))).) | -37.3 kcal/mol | 51.1 °C |
| GCCGGCGAAAGCCACGGC ((((((....)))..))) | -21.5 kcal/mol | 63.4 °C |

| Sequence | folding enthalpy [1] | Tm [2] |
| --- | --- | --- |
| GTATACGAAAGTAACTAC ((((((....)))..))) | -19.9 kcal/mol | 26.4 °C |
| GCGCCTGGAAACAGGCAC (.(((((....))))).) | -11.9 kcal/mol | 47.9 °C |
| GGATTCCGAAAGGATTCC (((.(((....))).))) | -35.8 kcal/mol | 49.7 °C |
| GATCAGCAGTCTGATC ((((((....)))))) | -34.4 kcal/mol | 48.8 °C |
| GTCAGGCGAAAGCCCGAC (((.(((....))).))) | -23.2 kcal/mol | 48.8 °C |
| GATCTAAATTAGATC ((((((...)))))) | -21.3 kcal/mol | 37.8 °C |
| GCGGAGGGAAACCTCCAC (.(((((....))))).) | -15.4 kcal/mol | 45.7 °C |
| CGCACACGGAAACGTGCG (((..(((....)))))) | -22 kcal/mol | 52.9 °C |
| GTTGGTGGAAACACCAAC (((((((....))))))) | -46.1 kcal/mol | 66.2 °C |
| GGTTTCCGAAAGGAGACC (((.(((....))).))) | -51 kcal/mol | 54.4 °C |
| GTACTGGAAACAGTAC ((((((....)))))) | -36 kcal/mol | 54.7 °C |
| GTAGAAGAAATTCTAC ((((((....)))))) | -26.5 kcal/mol | 39.4 °C |
| GCCACGCGAAAGCTTGGC ((((.((....)).)))) | -35.5 kcal/mol | 66 °C |
| GCCTTTGGAAACAAGGGC (((.(((....))).))) | -40.2 kcal/mol | 48.9 °C |
| GCAGCAGGAAACCACTGC ((((..(....)..)))) | -18.8 kcal/mol | 34.7 °C |
| GTGTACCCGAAAGGGCAC (((..(((....)))))) | -20.6 kcal/mol | 48.3 °C |
| GGCTACACGAAAGTGGCC (((..(((....)))))) | -24.3 kcal/mol | 51.6 °C |
| GCCTCGCGAAAGCGTTGC ((..(((....)))..)) | -15.7 kcal/mol | 39.9 °C |
| GCCCGGGGAAACCCGAGC ((.((((....)))).)) | -25.2 kcal/mol | 52.9 °C |
| GCTAGTGGAAACATTGGC ((.(.((....)).).)) | -10.7 kcal/mol | 28.2 °C |
| GGACTCGAAAGAGATCC ((((((....))).))) | -22.1 kcal/mol | 44.7 °C |
| GTCATCCGAAAGGACGAC (((.(((....))).))) | -36.4 kcal/mol | 49.3 °C |
| GTCGCCGAAAGGCCAGAC ((((((....)))..))) | -13.5 kcal/mol | 40.7 °C |

| Sequence | folding enthalpy [1] | Tm [2] |
| --- | --- | --- |
| GATCCGCCACCGGATC ((((((....)))))) | -34.3 kcal/mol | 56.4 °C |
| GGCTGCGAAAGCAACGCC ((((((....)))..))) | -22.1 kcal/mol | 56.6 °C |
| GTAGCGAAAGCTAC (((((....))))) | -25.8 kcal/mol | 68.7 °C |
| GACAAGCGAAAGCTGGTC (((.(((....))).))) | -32.4 kcal/mol | 56.4 °C |
| GCGTTACGAAAGTACCGC (((.(((....))).))) | -31.3 kcal/mol | 53.7 °C |
| GCGATGCGAAAGCACGC (((.(((....)))))) | -23.4 kcal/mol | 68.4 °C |
| GCTGCTGGAAACGGCAGC (((((.(....).))))) | -44.6 kcal/mol | 63.1 °C |
| GGATCCCCGAAAGGGTCC (((..(((....)))))) | -19.8 kcal/mol | 45.3 °C |
| GACTCCGAAAGGACCGTC ((((((....)))..))) | -13.8 kcal/mol | 29.7 °C |
| GCATCCCGAAAGGGTGC (((.(((....)))))) | -15.5 kcal/mol | 61.5 °C |
| GGTTTCGCGAAAGCGACC (((..(((....)))))) | -8.08 kcal/mol | 32.1 °C |
| GCAAAACGAAAGTTCTGC (((.(((....))).))) | -27.8 kcal/mol | 40.7 °C |
| GGGTCAGAAATGACCC ((((((....)))))) | -34.5 kcal/mol | 65.1 °C |
| GATCTTTACGAAGATC ((((((....)))))) | -32.2 kcal/mol | 45.3 °C |
| GCTCAGGGAAACTTGGGC ((.((.(....).)).)) | -20.6 kcal/mol | 35.3 °C |
| GATCCTAGTAGGATC ((((((...)))))) | -34.1 kcal/mol | 52.4 °C |
| GTGAGAGCGAAAGCTCAC (((..(((....)))))) | -14.5 kcal/mol | 48.6 °C |
| GGCACCGAAAGGTTGCC ((((((....))).))) | -30.9 kcal/mol | 63 °C |
| GGCTTAGGAAACCAAGCC (((((.(....).))))) | -31.4 kcal/mol | 47.4 °C |
| GTACTAGGAAACTAGTAC (((((((....))))))) | -40.1 kcal/mol | 52.3 °C |
| GAGATTGGAAACGATCTC (((((.(....).))))) | -36.1 kcal/mol | 44.2 °C |
| GATTAACGAAAGTTGATC (((.(((....))).))) | -35.2 kcal/mol | 44 °C |
| GAAGGCCCGAAAGGGTTC (((..(((....)))))) | -17.4 kcal/mol | 25.5 °C |
